Results published in article PMC3448962 (Biochemical pharmacology, 2012).
Where two headings read alike, the source gives them in different places. Where a SMILES comes first, the peptide text is derived from it. Bridges are numbered along the chain shown (N, C = ends). [ ]: non-standard residue; d: D form. The star is where a group is joined. X1 = CC[C@H](C)CCCCC(=O)*; Dab = NCC[C@H](N)C(=O)O

Legend:
human AGP [1] = assay: Fluorometric assay: direct titration of fluorescent probe into AGP; conditions: for binding to AGP by direct fluorometric titration: emission did not plateau where seen, no Kd derived
human AGP [2] = assay: in vitro; conditions: pH 7.4, Ki
human AGP [3] = assay: Fluorometric probe displacement assay; conditions: for displacement of BODIPY-PL2 from AGP: probe BODIPY-PL2
[4] = cited from earlier work
[5] = human plasma; equilibrium dialysis; cited from earlier work
human AGP [6] = assay: Isothermal titration calorimetry; assay type: binding; conditions: for Kd: 25 °C
Outline: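 Human AGP (63 μM) in 20 mM HEPES pH 7.0, degassed, was titrated with 80 × 3-μL injections of 10–13 mM test compound at 240-s intervals, stirred at 307 rpm. Runs were at 37 °C, with one compound also at 15, 20, 25 and 30 °C. Delipidation was on lipidex 1000 in 20 mM HEPES pH 7.4 at 37 °C. Heat of dilution was subtracted, and n and ΔH came from a one-set-of-sites fit.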

human AGP [7] = assay: Surface plasmon resonance; assay type: binding; conditions: for SPR binding response at single concentrations: 100 μM and 300 μM of each compound
Outline: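 AGP was thiol-coupled (PDEA/EDC, MES pH 5.0) to a CM5 chip at 5000 RU, with PBS pH 7.4 running buffer at 25 °C. Compound series were 3-fold dilutions from 3 mM, plus single 100 and 300 μM injections, at 50 μL/min: 30 s association, 60 s dissociation. Response was read 10 s before association ended, reference-subtracted and MW-normalised. Glycine pH 1.7 regenerated the chip; chlorpromazine served as surface control. Runs were done ≥3 times.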

human AGP [8] = assay: in vitro; conditions: pH 7.4
[9] = rats; cited from earlier work
[10] = cited from earlier work; remark: listed apart in the source
[11] = system: human α-1-acid glycoprotein (AGP); assay: Fluorometric probe displacement assay; conditions: human

For `CCCCCCCCCCCCCCCC(=O)OC[C@H](COP(=O)(O)OCCNC(=O)CCc1ccc2n1[B-](F)(F)[N+]1=C(C)C=C(C)C1=C2)OC(=O)CCCCCCCCCCCCCCC.CCN(CC)CC` [BODIPY-PL1, N-(4,4-difluoro-5,7-dimethyl-4-bora-3a,4a-diaza-s-indacene-3-propionyl)-1,2-dihexa-decanoyl-sn-glycero-3-phosphoethanolamine, triethylammonium salt], the “binding to AGP by direct fluorometric titration” value (“binding to AGP” below) (human AGP [1]) was “no fluorescence emission observed”.
`CN(C)CCCN1c2ccccc2Sc2ccc(Cl)cc21` [Chlorpromazine] gave a Ki at 2 min (human AGP [2]; displacement of ANS) of 140 ± 10 nM, a Ki at 2 min (human AGP [2]; displacement of AO) of 2800 ± 200 nM and a Ki at 2 min (human AGP [2]; displacement of NR) of 670 ± 50 nM. The “displacement of BODIPY-PL2 from AGP” value (human AGP [3]) was “able to compete with BODIPY-PL2”.
In the case of Polymyxin B [PmB], the “plasma protein binding, critically ill septic patients” value ([4]; critically ill septic patients) is given as “more than 90%”, the “plasma protein binding, healthy subjects” value ([4]; healthy subjects) is given as “around 56%” and the bound to plasma [5] is given as “over 50%”. The Kd (human AGP [6]; read-out: Kd, delipidated AGP, delipidated sample) was 210 µM, the Kd (human AGP [6]; read-out: Kd, non-delipidated AGP, non-delipidated sample) was 103 µM and the “SPR binding response at single concentrations” value (“SPR binding response” below) (human AGP [7]) was “highest response”. The “displacement of BODIPY-PL2 from AGP” value (human AGP [3]) was “unable to produce any discernible displacement”, the Ki (human AGP [3]; read-out: Ki values (text summary over probes), titration of probe-AGP solutions) was greater than 200 µM and the Ki (human AGP [3]; read-out: Ki, displacement of ANS, probe ANS, 20°C, mean ± SE, n = 3 unless otherwise indicated, ND = not detected) was 225 ± 49 µM.
For “2-(4,4-difluoro-5-methyl-4-bora-3a,4a-diaza-s-indacene-3-dodecanoyl)-1-hexadecanoyl-sn-glycero-3-phosphocholine [BODIPY-PL2]”, the “binding to AGP” value (human AGP [1]) was “apparent weak affinity”.
For `CCN(CC)c1ccc2nc3c4ccccc4c(=O)cc-3oc2c1` [NR, Nile Red], the Kd at 2 min (human AGP [8]) was 910 ± 200 nM.
In the case of Colistin nona-peptide [colistin NP], the “binding affinity for AGP by ITC” value (human AGP [6]) is reported as “no detectable binding affinity” and the “SPR binding response” value (human AGP [7]) is reported as “very poor responses”.
In the case of `CC[C@H](C)CCCCC(=O)N[C@@H](CCN)C(=O)N[C@H](C(=O)N[C@@H](CCN)C(=O)N[C@H]1CCNC(=O)[C@H]([C@@H](C)O)NC(=O)[C@H](CCN)NC(=O)[C@H](CCN)NC(=O)[C@H](CC(C)C)NC(=O)[C@@H](CC(C)C)NC(=O)[C@H](CCN)NC1=O)[C@@H](C)O` [Colistin, colistin] (X1-[Dab]T[Dab][Dab][Dab][dL]L[Dab][Dab]T; lactam 4-C (inferred); N-terminus assumed), the plasma protein binding [9] is given as 55–57%, the “level of plasma protein binding in neutropenic infected mice compared to healthy mice” value [10] is given as “greater” and the bound to plasma [5] is given as “over 50%”. For the same compound, the “displacement of BODIPY-PL2 from AGP” value (human AGP [3]) was “unable to produce any discernible displacement”, the Ki ([11]; Ki values (text summary over probes), titration of probe-AGP solutions) was greater than 200 µM and the Ki ([11]; Ki, displacement of ANS, probe ANS, 20°C, mean ± SE, n = 3 unless otherwise indicated, ND = not detected) was 351 ± 188 µM.
For colistin methanesulfonate [CMS], the “binding affinity for AGP by ITC” value (human AGP [6]) was “no detectable binding affinity”, the “SPR binding response” value (human AGP [7]) was “very poor responses” and the “concentration dependence of SPR binding” value (human AGP [7]; concentration series 3 mM to 1.3 μM) was “not concentration dependent”. The “ability to displace the probes” value (human AGP [3]; ANS, Auramine O, Nile Red) was “no ability to displace any of the probes”.
In the case of `O=S(=O)(O)c1cccc2cccc(Nc3ccccc3)c12` [ANS, 1-anilino-8-naphthalene sulfonic acid], the Kd at 2 min (human AGP [1]; human, pH 7.4) is reported as 870 ± 70 nM.
For “[Dansyl-Lys]^1 polymyxin B3 [[Dansyl-Lys^1]PmB3]”, the “binding to AGP” value (human AGP [1]) was “weak AGP affinity”.
